Reference: ChEMBL document CHEMBL4014346, “Lead Optimization Generates CYP11B1 Inhibitors of Pyridylmethyl Isoxazole Type with Improved Pharmacological Profile for the Treatment of Cushing's Disease” (J Med Chem, 2017)

Assays:
[1] = biological target: T1, Cytochrome P450 11B1, mitochondrial (Homo sapiens, UniProt P15538); experiment: Inhibition of human CYP11B1 expressed in hamster V79MZ cells using [1,2-3H]-11-deoxycorticosterone as substrate after 6 hrs by HPLC analysis; assay type: cell-based
T1 sequence (P15538 whole entry): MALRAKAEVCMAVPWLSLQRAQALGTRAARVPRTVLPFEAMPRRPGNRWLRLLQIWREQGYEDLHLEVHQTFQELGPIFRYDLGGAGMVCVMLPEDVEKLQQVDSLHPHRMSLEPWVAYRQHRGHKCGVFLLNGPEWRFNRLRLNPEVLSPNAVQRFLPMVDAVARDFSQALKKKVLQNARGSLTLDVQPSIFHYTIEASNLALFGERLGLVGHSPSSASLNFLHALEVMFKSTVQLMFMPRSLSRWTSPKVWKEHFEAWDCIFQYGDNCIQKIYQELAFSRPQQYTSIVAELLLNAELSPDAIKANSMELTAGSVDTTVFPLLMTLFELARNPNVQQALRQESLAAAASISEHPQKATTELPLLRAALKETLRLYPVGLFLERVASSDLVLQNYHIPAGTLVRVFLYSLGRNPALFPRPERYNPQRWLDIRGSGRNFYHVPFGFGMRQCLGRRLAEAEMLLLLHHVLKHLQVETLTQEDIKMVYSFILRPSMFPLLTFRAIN
Outline: (§1)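 V79MZ cells expressing recombinant human CYP11B1 or CYP11B2, or rat CYP11B1, incubated with [1,2-³H]-11-deoxycorticosterone (100 nM) and inhibitor over a range of concentrations; ketoconazole as reference.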

[2] = biological target: T2, Cytochrome P450 11B2, mitochondrial (Homo sapiens, UniProt P19099); experiment: Inhibition of human CYP11B2 expressed in hamster V79MZ cells using [1,2-3H]-11-deoxycorticosterone as substrate after 6 hrs by HPLC analysis; assay type: ADME, cell-based; outline: as §1
T2 sequence (P19099 whole entry): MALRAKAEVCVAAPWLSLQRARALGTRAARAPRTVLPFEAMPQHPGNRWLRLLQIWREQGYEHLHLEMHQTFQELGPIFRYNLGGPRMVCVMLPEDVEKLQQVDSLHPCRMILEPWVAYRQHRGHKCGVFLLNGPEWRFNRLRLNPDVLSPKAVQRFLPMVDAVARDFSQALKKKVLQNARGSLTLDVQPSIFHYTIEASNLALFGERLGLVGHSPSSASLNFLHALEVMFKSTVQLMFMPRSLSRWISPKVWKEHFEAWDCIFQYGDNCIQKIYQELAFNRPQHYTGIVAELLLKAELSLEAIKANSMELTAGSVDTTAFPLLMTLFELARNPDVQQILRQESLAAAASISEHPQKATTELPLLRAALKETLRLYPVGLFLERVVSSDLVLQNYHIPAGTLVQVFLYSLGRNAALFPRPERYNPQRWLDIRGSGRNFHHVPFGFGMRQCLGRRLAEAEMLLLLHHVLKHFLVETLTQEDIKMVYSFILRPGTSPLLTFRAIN

[3] = Selectivity ratio of IC50 for human CYP11B2 expressed in hamster V79MZ cells to IC50 for human CYP11B1 expressed in hamster V79MZ cells; outline: as §1
[4] = Half life in rat liver S9 fractions at 1 uM in presence of NADPH/UDPGA by LC-MS/MS analysis; assay type: ADME, tissue-based
Outline: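 Samples taken at 0, 5, 15 and 60 min, stopped with cold acetonitrile containing internal standard. Remaining parent measured by LC-MS/MS.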

[5] = biological target: T3, Cytochrome P450 11B1, mitochondrial (Rattus norvegicus, UniProt P15393); experiment: Inhibition of CYP11B1 in Sprague-Dawley rat adrenal tissue using 11-deoxycorticosterone as substrate after 4 hrs by SPA
T3 sequence (P15393 whole entry): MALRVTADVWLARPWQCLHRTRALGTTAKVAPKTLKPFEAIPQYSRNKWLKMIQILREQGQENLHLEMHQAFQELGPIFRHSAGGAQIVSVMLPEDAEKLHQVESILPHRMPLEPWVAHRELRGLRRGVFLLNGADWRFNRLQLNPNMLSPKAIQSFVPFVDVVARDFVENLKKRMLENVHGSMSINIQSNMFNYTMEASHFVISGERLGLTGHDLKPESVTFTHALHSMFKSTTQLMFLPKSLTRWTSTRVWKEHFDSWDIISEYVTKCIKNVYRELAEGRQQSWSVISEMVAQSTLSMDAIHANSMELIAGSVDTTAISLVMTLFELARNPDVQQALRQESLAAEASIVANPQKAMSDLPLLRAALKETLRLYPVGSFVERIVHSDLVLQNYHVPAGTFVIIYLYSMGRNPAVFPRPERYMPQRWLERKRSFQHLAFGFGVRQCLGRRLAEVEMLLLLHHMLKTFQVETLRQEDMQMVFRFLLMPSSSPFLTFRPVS

With Cc1cncc(Cc2cnc(-c3ccccc3)s2)c1 as the compound, how does the IC50 [1] read?
Its IC50 is 0.009 µM.

What about the IC50 [2] of the same compound?
Its IC50 is 0.024 µM.

And the “Ratio IC50” value [3]?
Its value is 3.

What does the source list for c1ccc(-c2cc(Cn3ccnc3)on2)cc1?
IC50 [1]: 0.148 µM; IC50 [2]: 1.3 µM; Ratio IC50 [3]: 9

For Cc1cncc(Cc2ccc(-c3ccccc3F)nc2)c1, which IC50 [1] is on record?
Its IC50 is 0.003 µM.

What about the IC50 [2] of the same compound?
The IC50 was 0.027 µM.

And the “Ratio IC50” value [3]?
Its value is 9.

Which IC50 [1] does the source give for Cc1cncc(Cc2ccc(-c3ccoc3)nc2)c1 here?
Its IC50 is 0.004 µM.

What about the IC50 [2] of the same compound?
The IC50 was 0.028 µM.

And the “Ratio IC50” value [3]?
The value was 7.

What does the source list for Cn1nc(-c2ccccc2)cc1Cn1ccnc1?
IC50 [1]: 0.058 µM; IC50 [2]: 0.215 µM; Ratio IC50 [3]: 4

Which IC50 [1] does the source give for Cc1cncc(Cc2ccc(-c3cccc(NS(C)(=O)=O)c3)nc2)c1 here?
The IC50 was 0.002 µM.

What about the IC50 [2] of the same compound?
Its IC50 is 0.016 µM.

What about the “Ratio IC50” value [3] of the same compound?
Its value is 8.

With Cc1cncc(Cc2ccc(-c3cnn(C)c3)nc2)c1 as the compound, how does the IC50 [1] read?
The IC50 was 0.042 µM.

What about the IC50 [2] of the same compound?
Its IC50 is 0.182 µM.

And the “Ratio IC50” value [3]?
The value was 4.

Which results are given for c1ccc(-c2ncc(Cn3ccnc3)[se]2)cc1?
IC50 [1]: 0.104 µM; IC50 [2]: 0.657 µM; Ratio IC50 [3]: 6

Which results are given for Cc1cncc(Cc2ccc(Sc3ccccc3F)nc2)c1?
IC50 [1]: 0.003 µM; IC50 [2]: 0.024 µM; Ratio IC50 [3]: 8

Which results are given for CC(C)(C(=O)c1cccnc1)c1cccnc1 [METYRAPONE]?
half-life at 1 µM [4]: 12 min; IC50 [5]: 5 µM

With Cc1cncc(Cc2cc(-c3ccccc3)n[nH]2)c1 as the compound, how does the IC50 [1] read?
The IC50 was 0.137 µM.

What about the IC50 [2] of the same compound?
The IC50 was 0.586 µM.

What about the “Ratio IC50” value [3] of the same compound?
Its value is 4.

With c1ccc(-c2ncc(Cn3ccnc3)o2)cc1 as the compound, how does the IC50 [1] read?
The IC50 was 0.15 µM.

And the IC50 [2]?
The IC50 was 0.52 µM.

And the “Ratio IC50” value [3]?
The value was 4.

Which IC50 [1] does the source give for Cc1cncc(Cc2ccc(N3CCOCC3)nc2)c1 here?
The IC50 was 0.022 µM.

And the IC50 [2]?
The IC50 was 0.09 µM.

And the “Ratio IC50” value [3]?
Its value is 4.

With Cc1cncc(Cc2ccc(S(=O)(=O)c3ccccc3)nc2)c1 as the compound, how does the IC50 [1] read?
The IC50 was 0.02 µM.

What about the IC50 [2] of the same compound?
Its IC50 is 0.173 µM.

And the “Ratio IC50” value [3]?
The value was 9.

With Cc1cncc(Cc2cc(-c3ccccc3)nn2C)c1 as the compound, how does the IC50 [1] read?
The IC50 was 0.001 µM.

And the IC50 [2]?
The IC50 was 0.006 µM.

And the “Ratio IC50” value [3]?
The value was 6.

With Cc1cncc(Cc2csnc2-c2ccccc2)c1 as the compound, how does the IC50 [1] read?
The IC50 was 0.048 µM.

And the IC50 [2]?
The IC50 was 0.152 µM.

What about the “Ratio IC50” value [3] of the same compound?
Its value is 3.

Which results are given for Cc1cncc(Cc2ccc(S(=O)(=O)c3ccccc3F)nc2)c1?
IC50 [1]: 0.002 µM; IC50 [2]: 0.017 µM; Ratio IC50 [3]: 9

For c1ccc(-c2cc(Cn3ccnc3)sn2)cc1, which IC50 [1] is on record?
Its IC50 is 0.014 µM.

What about the IC50 [2] of the same compound?
Its IC50 is 0.12 µM.

What about the “Ratio IC50” value [3] of the same compound?
The value was 9.

For Cc1cncc(Cc2cc(-c3ccccc3)ns2)c1, which IC50 [1] is on record?
Its IC50 is 0.001 µM.

And the IC50 [2]?
Its IC50 is 0.008 µM.

And the “Ratio IC50” value [3]?
Its value is 8.

Which IC50 [1] does the source give for Cc1cncc(Cc2ccc(Sc3ccccc3)nc2)c1 here?
Its IC50 is 0.005 µM.

And the IC50 [2]?
The IC50 was 0.03 µM.

And the “Ratio IC50” value [3]?
Its value is 6.

Which results are given for c1ccc(-c2nscc2Cn2ccnc2)cc1?
IC50 [1]: 0.057 µM; IC50 [2]: 0.174 µM; Ratio IC50 [3]: 3

What does the source list for Cc1cncc(Cc2cnc(-c3ccccc3)o2)c1?
IC50 [1]: 0.014 µM; IC50 [2]: 0.116 µM; Ratio IC50 [3]: 8

What does the source list for c1ccc(-c2ncc(Cn3ccnc3)s2)cc1?
IC50 [1]: 0.062 µM; IC50 [2]: 0.459 µM; Ratio IC50 [3]: 7

What does the source list for Cc1cncc(Cc2ccc(-c3ccnn3C)nc2)c1?
IC50 [1]: 0.016 µM; IC50 [2]: 0.097 µM; Ratio IC50 [3]: 6

With Cc1cncc(Cc2ccc(NC3CC3)nc2)c1 as the compound, how does the IC50 [1] read?
The IC50 was 0.004 µM.

And the IC50 [2]?
The IC50 was 0.032 µM.

What about the “Ratio IC50” value [3] of the same compound?
Its value is 8.

Which IC50 [1] does the source give for Cn1c(Cn2ccnc2)cnc1-c1ccccc1 here?
The IC50 was 0.516 µM.

What about the IC50 [2] of the same compound?
The IC50 was 0.507 µM.

What about the “Ratio IC50” value [3] of the same compound?
Its value is 1.
